ChEMBL document CHEMBL1240328, “Selective compounds define Hsp90 as a major inhibitor of apoptosis in small-cell lung cancer” (Nat Chem Biol, 2007)
Calls of active or inactive are those of the source.

Tests used:
[1] = tested on: SK-BR-3; assay: Inhibition of HSP70-mediated antiapoptotic activity in human SKBR3 cells assessed as induction of PARP cleavage after 24 hrs by Western blot analysis; assay type: cell-based
Procedure, shortened: (§1)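 SKBr3 cells were treated for 24 h. Lysates were probed by western blot for caspase-3 and PARP cleavage. Apaf-1 complexes were pulled down with Apaf-1 antibody (with control IgG) and immunoblotted.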

[2] = tested on: SK-BR-3; assay: Inhibition of HSP70-mediated antiapoptotic activity in human SKBR3 cells assessed as induction of cell growth arrest after 72 hrs by propidium iodide staining-based flow cytometry
[3] = molecular target: Heat shock protein HSP 90-beta (Homo sapiens) (UniProt P08238); assay: Inhibition of HSP90-mediated antiapoptotic activity in human SKBR3 cells assessed as induction of PARP cleavage at 200 uM after 24 hrs by Western blot analysis; assay type: cell-based; conditions: SK-BR-3
Procedure, shortened: (§2)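 SKBr3 breast cancer cells at 60–70% confluence treated 24 h with compound or DMSO vehicle. Lysates in 50 mM Tris pH 7.4, 150 mM NaCl, 1% NP-40, quantified by BCA. 20–100 µg resolved by SDS-PAGE, blotted to nitrocellulose and probed for cleaved caspase-3, caspase-9 and PARP, using 1:5,000 peroxidase secondary. β-actin or PI(3)K p85 served as loading control.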

[4] = molecular target: Heat shock protein HSP 90-beta (Homo sapiens) (UniProt P08238); assay: Inhibition of HSP90-mediated antiapoptotic activity in human SKBR3 cells assessed as induction of caspase-3 cleavage at 200 uM after 24 hrs by Western blot analysis; assay type: cell-based; conditions: SK-BR-3; procedure, shortened: as §2
[5] = tested on: NCI-H526; assay: Inhibition of HSP70-mediated antiapoptotic activity in human NCI-H526 cells assessed as release of Apaf-1 from chaperon complex after 24 hrs by Western blot analysis; assay type: cell-based
Procedure, shortened: (§3)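 NCI-H526 cells were treated for 24 h. PARP and caspase-3 cleavage were read by western blot of lysates in Tris/NaCl/NP-40 buffer. Apaf-1 complexes were immunoprecipitated with Apaf-1 antibody, using control IgG, then blotted.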

[6] = molecular target: Heat shock protein HSP 90-beta (Homo sapiens) (UniProt P08238); assay: Inhibition of HSP90-mediated antiapoptotic activity in human MCF7 cells assessed as induction of caspase-3 cleavage at 200 uM after 24 hrs by Western blot analysis; assay type: cell-based
[7] = tested on: SK-BR-3; assay: Inhibition of HSP70-mediated antiapoptotic activity in human SKBR3 cells assessed as induction of caspase-3 cleavage after 24 hrs by Western blot analysis; assay type: cell-based; procedure, shortened: as §1
[8] = tested on: NCI-H526; assay: Inhibition of HSP70-mediated antiapoptotic activity in human NCI-H526 cells assessed as induction of caspase-3 cleavage after 24 hrs by Western blot analysis; assay type: cell-based; procedure, shortened: as §3
[9] = tested on: SK-BR-3; assay: Inhibition of HSP70-mediated antiapoptotic activity in human SKBR3 cells assessed as increase in caspase-3 activity after 24 hrs by Western blot analysis; assay type: cell-based
[10] = molecular target: Heat shock protein HSP 90-beta (Homo sapiens) (UniProt P08238); assay: Inhibition of HSP90-mediated antiapoptotic activity in human MCF7 cells assessed as induction of caspase-9 cleavage at 200 uM after 24 hrs by Western blot analysis; assay type: cell-based
[11] = tested on: NCI-H526; assay: Inhibition of HSP70-mediated antiapoptotic activity in human NCI-H526 cells assessed as induction of PARP cleavage after 24 hrs by Western blot analysis; assay type: cell-based; procedure, shortened: as §3
[12] = molecular target: Heat shock protein HSP 90-beta (Homo sapiens) (UniProt P08238); assay: Inhibition of HSP90-mediated antiapoptotic activity in human MCF7 cells assessed as induction of PARP cleavage at 200 uM after 24 hrs by Western blot analysis; assay type: cell-based
[13] = molecular target: Heat shock protein HSP 90-beta (Homo sapiens) (UniProt P08238); assay: Inhibition of HSP90-mediated antiapoptotic activity in human SKBR3 cells assessed as induction of caspase-9 cleavage at 200 uM after 24 hrs by Western blot analysis; assay type: cell-based; conditions: SK-BR-3; procedure, shortened: as §2
[14] = molecular target: RAC-alpha serine/threonine-protein kinase (Homo sapiens) (UniProt P31749); conditions: NCI-H526, 50 uM
Chain of RAC-alpha serine/threonine-protein kinase (Homo sapiens) (P31749 whole entry): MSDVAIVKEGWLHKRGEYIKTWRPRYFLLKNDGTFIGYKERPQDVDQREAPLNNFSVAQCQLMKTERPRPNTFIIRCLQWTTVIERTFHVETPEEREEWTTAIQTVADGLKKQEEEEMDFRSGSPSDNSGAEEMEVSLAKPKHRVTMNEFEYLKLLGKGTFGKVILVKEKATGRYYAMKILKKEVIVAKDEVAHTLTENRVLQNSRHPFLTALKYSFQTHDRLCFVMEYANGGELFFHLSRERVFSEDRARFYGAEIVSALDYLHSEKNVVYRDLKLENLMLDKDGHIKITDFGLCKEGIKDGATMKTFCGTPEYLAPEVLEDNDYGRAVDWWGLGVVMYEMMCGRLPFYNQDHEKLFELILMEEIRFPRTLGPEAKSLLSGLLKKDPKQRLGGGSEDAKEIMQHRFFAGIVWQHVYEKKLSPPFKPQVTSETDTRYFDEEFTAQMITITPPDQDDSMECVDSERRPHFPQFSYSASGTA

Chain of Heat shock protein HSP 90-beta (Homo sapiens) (P08238 whole entry): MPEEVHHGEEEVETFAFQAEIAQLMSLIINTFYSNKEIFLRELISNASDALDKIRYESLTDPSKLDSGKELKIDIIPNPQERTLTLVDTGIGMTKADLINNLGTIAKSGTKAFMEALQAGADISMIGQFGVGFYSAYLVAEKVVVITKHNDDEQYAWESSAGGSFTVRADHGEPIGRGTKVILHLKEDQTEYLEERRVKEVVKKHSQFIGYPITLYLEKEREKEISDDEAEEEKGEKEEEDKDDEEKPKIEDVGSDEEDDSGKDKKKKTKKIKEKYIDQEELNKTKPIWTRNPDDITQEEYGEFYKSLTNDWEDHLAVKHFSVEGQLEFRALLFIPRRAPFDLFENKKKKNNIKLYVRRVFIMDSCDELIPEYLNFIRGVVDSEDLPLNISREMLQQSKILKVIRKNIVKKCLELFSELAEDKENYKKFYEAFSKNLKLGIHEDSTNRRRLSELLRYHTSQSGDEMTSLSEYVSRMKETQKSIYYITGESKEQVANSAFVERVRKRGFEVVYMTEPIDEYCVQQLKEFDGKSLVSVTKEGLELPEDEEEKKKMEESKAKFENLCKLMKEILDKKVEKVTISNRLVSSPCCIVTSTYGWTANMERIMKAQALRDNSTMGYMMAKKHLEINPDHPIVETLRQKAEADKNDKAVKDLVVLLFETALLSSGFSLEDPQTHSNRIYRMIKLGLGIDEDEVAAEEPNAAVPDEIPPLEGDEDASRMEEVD

O=c1c(O)c(-c2ccc(O)c(O)c2)oc2cc(O)cc(O)c12
inactive: Activity [3] | Activity [4] | inhibition [5] | Activity [6] | inhibition [8] | Activity [10] | inhibition [11] | Activity [12] | Activity [13]
active: inhibition [1] | inhibition [2] | inhibition [7] | inhibition [9]

O=c1[nH]c2ccccc2n1C1CCN(Cc2ccc(-c3nc4cc5[nH]cnc5cc4nc3-c3ccccc3)cc2)CC1
active: inhibition [14]
